Measured values: PMC3786410 (Bioorganic & medicinal chemistry, 2013)
Read-outs that look alike come from different tables or passages of the source.

How the values were obtained:
[1] = target: wild type S1PR2 (Homo sapiens, UniProt O95136); assay: GloSensor cAMP assay, wild type S1PR2-eGFP Jump-In CHO cells; type: cell-based
[2] = target: S1PR1 (Homo sapiens, UniProt P21453); assay: S1PR1 agonist assay; type: cell-based
[3] = target: T1, S1PR2 (Homo sapiens, UniProt O95136); assay: S1PR2 CRE-bla CHO reporter agonist assay; type: cell-based; settings: for EC50: read-out: EC50 S1PR2; for Emax: read-out: Max Activity (% of 1 μM S1P)
How it was run: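 Stable CHO line carrying a CRE-driven β-lactamase reporter and expressing human S1PR2, run in 384-well format. […] For antagonist challenge, agonist dose responses were run with a reference S1PR2 antagonist at 10, 30 or 90 nM.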

[4] = target: S1PR3 (Homo sapiens, UniProt Q99500); assay: S1PR3 agonist assay; type: cell-based
[5] = tested on: CRE-bla parental cell line; assay: parental CRE-bla CHO cell line counterscreen assay; type: cell-based
How it was run: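 Counterscreen in the parental CRE-β-lactamase reporter CHO line without S1PR2, run alongside the S1PR2 assay. Hits were retested in triplicate at 5 micromolar and then tested in dose response.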

[6] = target: T2, S1PR4 (Homo sapiens, UniProt O95977); assay: S1PR4 agonist assay; type: cell-based
T2 sequence (O95977 1-384): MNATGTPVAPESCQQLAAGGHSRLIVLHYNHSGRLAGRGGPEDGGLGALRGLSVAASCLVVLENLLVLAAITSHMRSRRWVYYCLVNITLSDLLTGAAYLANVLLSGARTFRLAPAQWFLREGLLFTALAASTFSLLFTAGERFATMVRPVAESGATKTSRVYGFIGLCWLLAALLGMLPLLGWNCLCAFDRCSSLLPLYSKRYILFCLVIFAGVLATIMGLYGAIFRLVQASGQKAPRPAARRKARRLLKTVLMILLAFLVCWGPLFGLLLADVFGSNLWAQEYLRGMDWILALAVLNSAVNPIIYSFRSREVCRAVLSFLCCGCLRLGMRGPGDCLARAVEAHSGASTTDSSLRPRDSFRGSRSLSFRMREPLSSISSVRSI

[7] = target: S1PR5 (Homo sapiens, UniProt Q9H228); assay: S1PR5 agonist assay; type: cell-based
[8] = target: triple mutant S1PR2 (R108A, E109A and K269A) (Homo sapiens, UniProt O95136, E109A/K269A/R108A); assay: GloSensor cAMP assay, triple mutant S1PR2-eGFP Jump-In CHO cells; type: cell-based
[9] = target: T1, S1PR2; assay: JTE-013 inhibition of agonists in the S1PR2 CRE-bla assay; type: cell-based; settings: linear regression of Schild plot, against S1P
[10] = target: T1, S1PR2; assay: 33P-S1P radioligand competition binding assay; settings: read-out: IC50, displacement of radiolabeled S1P, S1PR2-CRE bla cells, 4°C
[11] = tested on: CRE; settings: ref PubChem AID 662; cited from earlier work

T1 sequence (O95136 whole entry): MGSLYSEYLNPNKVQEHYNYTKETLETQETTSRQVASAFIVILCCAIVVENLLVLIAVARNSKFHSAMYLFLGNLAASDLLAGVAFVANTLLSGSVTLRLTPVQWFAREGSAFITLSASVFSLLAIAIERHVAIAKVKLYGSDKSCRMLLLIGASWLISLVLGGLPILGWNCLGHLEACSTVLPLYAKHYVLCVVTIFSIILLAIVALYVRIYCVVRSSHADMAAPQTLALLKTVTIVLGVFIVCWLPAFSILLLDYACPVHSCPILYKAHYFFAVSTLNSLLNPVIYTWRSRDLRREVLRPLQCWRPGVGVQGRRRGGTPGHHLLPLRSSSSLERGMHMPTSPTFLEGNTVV
Chain of S1PR3 (Q99500 whole entry, species assumed): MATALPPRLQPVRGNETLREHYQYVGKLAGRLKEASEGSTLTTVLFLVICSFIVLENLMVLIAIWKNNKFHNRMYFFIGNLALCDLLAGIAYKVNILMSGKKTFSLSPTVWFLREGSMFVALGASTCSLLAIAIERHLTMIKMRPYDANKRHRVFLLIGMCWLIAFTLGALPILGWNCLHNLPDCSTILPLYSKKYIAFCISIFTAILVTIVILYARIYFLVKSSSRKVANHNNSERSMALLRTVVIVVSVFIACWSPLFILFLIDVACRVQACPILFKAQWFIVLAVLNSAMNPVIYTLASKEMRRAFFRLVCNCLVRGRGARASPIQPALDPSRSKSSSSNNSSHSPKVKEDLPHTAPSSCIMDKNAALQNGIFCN
Chain of S1PR1 (P21453 whole entry, species assumed): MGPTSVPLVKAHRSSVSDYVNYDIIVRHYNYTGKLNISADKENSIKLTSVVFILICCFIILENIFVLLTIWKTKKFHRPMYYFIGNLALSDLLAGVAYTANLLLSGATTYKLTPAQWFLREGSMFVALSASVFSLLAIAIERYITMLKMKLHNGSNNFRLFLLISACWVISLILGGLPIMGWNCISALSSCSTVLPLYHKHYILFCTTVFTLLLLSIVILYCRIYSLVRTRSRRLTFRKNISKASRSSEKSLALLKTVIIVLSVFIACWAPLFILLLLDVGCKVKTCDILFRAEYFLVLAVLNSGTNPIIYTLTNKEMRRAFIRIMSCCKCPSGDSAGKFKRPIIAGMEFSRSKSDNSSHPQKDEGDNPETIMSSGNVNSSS
Chain of wild type S1PR2 (O95136 whole entry): as the sequence (O95136 whole entry) above
Chain of S1PR5 (Q9H228 whole entry, species assumed): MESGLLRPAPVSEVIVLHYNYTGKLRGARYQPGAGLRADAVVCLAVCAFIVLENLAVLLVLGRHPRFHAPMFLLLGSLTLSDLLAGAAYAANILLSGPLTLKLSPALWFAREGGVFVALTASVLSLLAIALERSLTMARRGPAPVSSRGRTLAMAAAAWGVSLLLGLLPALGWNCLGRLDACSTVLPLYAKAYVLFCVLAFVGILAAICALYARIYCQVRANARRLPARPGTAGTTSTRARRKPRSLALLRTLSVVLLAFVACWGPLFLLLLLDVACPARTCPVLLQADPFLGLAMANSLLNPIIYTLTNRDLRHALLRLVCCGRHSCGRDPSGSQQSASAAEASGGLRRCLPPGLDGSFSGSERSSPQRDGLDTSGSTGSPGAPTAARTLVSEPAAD
Chain of triple mutant S1PR2 (R108A, E109A and K269A) (O95136 whole entry R108A/E109A/K269A): as the sequence (O95136 whole entry) above, with R108A, E109A, K269A counted along it

With `Cc1cc(C(=O)Cn2cc(C#N)ccc2=O)c(C)n1Cc1ccccc1` [compound 14] the EC50 ([1]; read-out: EC50, cAMP response) was 1.6 µM, the “activity in S1PR1 agonist assay” value [2] was “inactive” and the increase in potency ([3]; cyanide group in place of the trifluoromethyl of 10) was 1.6 fold. For the same compound, the EC50 ([3]; Table 3, synthesized compounds) was 0.48 µM, the Emax ([3]; Table 3) was 100% and the “activity in S1PR3 agonist assay” value [4] was “inactive”. For the same compound, the “activity in the CRE-bla counterscreen (in words)” value [5] was “inactivity”, the “activity in S1PR4 agonist assay” value [6] was “inactive” and the “activity in S1PR5 agonist assay” value [7] was “inactive”.

With `CCCCCCCCCCCCC/C=C/[C@@H](O)[C@@H](N)COP(=O)(O)O` [S1P, Sphingosine 1-phosphate, reference compound] the “agonist efficacy (in words)” value [1] was “full agonists” and the “cAMP response (in words)” value [8] was “did not elicit a rise in luciferase activity”.

With `Cc1ccc(Sc2ccc(C3SCCS3)cc2[N+](=O)[O-])cc1` [compound 3] the “activity in S1PR1 agonist assay” value [2] was “inactive”, the EC50 ([3]; Table 2, purchased analogues of XAX-164) was 0.55 µM and the Emax ([3]; Table 2) was 130%. For the same compound, the “activity in S1PR3 agonist assay” value [4] was “inactive”, the “activity in S1PR4 agonist assay” value [6] was “inactive” and the “activity in S1PR5 agonist assay” value [7] was “inactive”.

Work on `Cc1nn(C)c2nc(NNC(=O)Nc3cc(Cl)nc(Cl)c3)cc(C(C)C)c12` [JTE-013] yielded a Ki [9] of 0.02 µM and an IC50 [10] of 0.053 µM.

For `CCOC(=O)c1c(C)n(C)c2ccc(OCC(O)Cn3nc(C)cc3C)cc12` (stereo not drawn) [MLS000049871], the “activity in PubChem AID 662” value [11] is listed as “active” and the “activity in the CRE-bla counterscreen (in words)” value [5] is listed as “inactive”.
